One test is filed under the species Cavia porcellus. The test is described as follows: Potency was evaluated on guinea pig ileum. Type of test: functional. The essentials: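 Isolated ileum strip in aerated (O₂ with 5% CO₂) Tyrode-type salt solution (glucose 5 mM) at 37 °C. Isotonic contractions recorded at 1 g loading tension. After 30 min equilibration, cumulative concentration-response curves were run without reaching supramaximal concentrations. Potency expressed as equipotent molar ratio versus carbachol. EPMR averages compared by t-test (p < 0.05).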

Test [1] is described as follows: Potency was evaluated on frog rectus abdominis. Type of test: functional, Rectus abdominis muscle.
Test [2] is described as follows: Compound was evaluated for the ratio of ED50 of nicotinic agonist (N) and ED50 of muscarinic agonist (M). Type of test: functional.
Test [3] in a line: Equipotent molar ratio (EPMR) between ED50 and ED50 of carbachol calculated through the regression of the angular transformant of the fractional log concentration of agonist. The format is functional.

Molecules are shown by their SMILES. Several values for one entry are separate records, joined by “and”; a condition that tells them apart may be missing. Equal entries are not always repeated.

`C[C@H]1O[C@H](CN(C)C)CS1` (racemic) [listing 1 of 2 here]: the values for the ED50 (in the test listed under Cavia porcellus; in test [1]) were 2.76e-07 and 1.7e-05, respectively.

Take `C[C@@H]1O[C@H](C[N+](C)(C)C)CS1` (racemic): in test [2], the Ratio amounted to 642.

In the case of `C[C@H]1O[C@H](CN(C)C)CS1` (racemic) [listing 2 of 2 here], the Ratio in test [2] was 61.6.

Regarding `C[C@@H]1O[C@H](C[N+](C)(C)C)CS1` (stereo in doubt; (+)-1), the Ratio in test [2] was 537.

For the compound `C[C@H]1O[C@H](CN(C)C)CS1` (stereo in doubt; (+)-10) [listing 1 of 2 here], the ED50 in the test listed under Cavia porcellus came to 6.13e-07; in test [1] it was 1.84e-05.

Consider `C[C@H]1O[C@H](CN(C)C)CS1` (stereo in doubt; (+)-10) [listing 2 of 2 here], for which the Ratio in test [2] was 30; in test [3], 3 and 4.5.

With `C[C@@H]1O[C@H](C[N+](C)(C)C)CS1` (stereo in doubt; (-)-1), the Ratio in test [2] amounted to 64.

As for `C[C@H]1O[C@H](CN(C)C)CS1` (stereo in doubt; (-)-10) [listing 1 of 2 here], the ED50 came out at 4.2e-07 in the test filed under Cavia porcellus and 1.12e-05 in test [1].

Consider `C[C@H]1O[C@H](CN(C)C)CS1` (stereo in doubt; (-)-10) [listing 2 of 2 here], for which the Ratio is 26.6 in test [2]; 2 and 2.8 in test [3].

Turning to `C[N+](C)(C)CCOC(N)=O.[Cl-]` [CARBACHOL], the ED50 in the test filed under Cavia porcellus was found to be 2.11e-07; in test [1], 4.04e-06. Further, the Ratio in test [2] is 19.2; in test [3], 1.

Consider `C[C@@H]1O[C@H](C[N+](C)(C)C)C[C@H]1O` [MUSCARINE], for which the ED50 was 7.94e-08 in the test filed under Cavia porcellus and over 0.0005 in test [1]. The Ratio in test [2] was over 6300.

(Values after ChEMBL document CHEMBL1123362, “Resolution, absolute configuration, and cholinergic enantioselectivity of (+)- and (-)-cis-2-methyl-5-[(dimethylamino)methyl]-1,3-oxathiolane methiodide” (1986).)
